A short description of data set [1]: Clearance in human hepatic microsomes by LC-MS/MS analysis. It counts as ADME, Microsome. As to conditions: liver microsomes, read-out: CLH; call rule not given here. The method in brief: (§1)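 Liver microsomes (0.2 mg protein/mL) were incubated with 1 µmol/L test compound in 50 mmol/L potassium phosphate, pH 7.4. The reaction was started with an NADPH-generating system (MgCl₂, glucose-6-phosphate, β-NADP+, G6P dehydrogenase) added at 20% of the reaction volume. Clearance was reported in µL/min/mg.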
On the technique in general: Microsomes from liver hold many membrane-bound enzymes, among them those of drug oxidation.

Data set [2] has as its target Sonic hedgehog protein (Mus musculus, UniProt Q62226). Put plainly: Inhibition of recombinant mouse Shh expressed in […] assessed as inhibition of Gli1 expression after 48 hrs by luciferase reporter gene assay. It counts as cell-based, NIH/3T3. The method in brief: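 NIH3T3 cells stably carrying a Gli-luciferase reporter (kept in DMEM/10% FBS, 500 µg/mL G418) were seeded on collagen-coated plates overnight. Compounds (final 0.03–1000 nM, n = 4 wells) were added with recombinant mouse Shh-N at final 1 µg/mL in 5.8% FBS, then incubated 48 h. Controls were 0.1% DMSO ± Shh-N (n = 10). Read-out was luciferase luminescence; IC50 is the mean of four measurements.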
A general note: Reporter assays use an easily measured gene product as a stand-in for the process of interest.

Data set [3] in a line: Clearance in mouse hepatic microsomes by LC-MS/MS analysis. It counts as ADME, Microsome. The note with it: liver microsomes, read-out: CLH. The method in brief: as §1
The target in data set [4] is Voltage-gated inwardly rectifying potassium channel KCNH2 (Homo sapiens, UniProt Q12809). Put plainly: inhibition of human ERG.
In data set [5] the test system is Mus musculus. Put plainly: In vivo inhibition of Shh signalling in mouse xenografted with PAN-04 cells assessed as Gli1 expression at 25 mg/kg, po bid measured after 24 hrs post first dose relative to control; values are per cent of control. The note with it: PAN-04, po.
Data set [6] is described as follows: Binding affinity to human Smo expressed in 293T cells after 1 hr by fluorescence analysis. It counts as cell-based. The method in brief:
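293T cells were transiently transfected overnight with HA-tagged human Smo, then plated at 6×10⁴ cells/well. Compounds (final 0.03–1000 nM) were incubated 1 h with 2 nM BODIPY-cyclopamine, n = 3 wells per concentration. Media or excess unlabelled cyclopamine set the 0%/100% inhibition controls (n = 5). Cell fluorescence was read by flow cytometry after Versene detachment.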

In data set [7] the test system is Mus musculus. Put plainly: Toxicity against Ptch+/- p53-/- double-mutant mouse medulloblastoma allograft model assessed as body weight loss at 6.25 mg/kg, po bid for 2 weeks. The arrangement: dose 6.25 mg/kg, route oral. It counts as organism-based. As to conditions: in vivo, 336 h. The method in brief:
(§2)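 Nude mice carrying subcutaneous Ptch+/- p53-/- medulloblastoma allografts (passaged in vivo) were dosed orally twice daily for 2 weeks, suspended in 0.5% methylcellulose, vs vehicle, once tumors reached an average of 150–250 mm³. Tumors were measured by caliper, with V = (a × b²)/2. T/C% = mean treated (Vend−Vstart)/control (Vend−Vstart) × 100. Body weight was followed. Points are mean SD of duplicates; 1-tailed Dunnett's test vs controls.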

Data set [8] can be described thus: Antitumor activity against Ptch+/- p53-/- double-mutant mouse medulloblastoma allograft model assessed as tumor growth rate at 6.25 mg/kg, po bid for 2 weeks measured up to 21 days relative to control. Format: functional, Medulloblastoma cell. The method in brief: as §2

Bounds are passed on as bounds.

Sonic hedgehog protein, sequence (Q62226 25-198 limits assumed): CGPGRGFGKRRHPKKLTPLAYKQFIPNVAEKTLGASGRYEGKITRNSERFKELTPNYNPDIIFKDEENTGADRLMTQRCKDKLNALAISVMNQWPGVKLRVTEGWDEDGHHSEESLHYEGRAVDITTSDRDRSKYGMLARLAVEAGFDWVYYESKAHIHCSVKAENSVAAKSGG
Voltage-gated inwardly rectifying potassium channel KCNH2, sequence (Q12809 whole entry): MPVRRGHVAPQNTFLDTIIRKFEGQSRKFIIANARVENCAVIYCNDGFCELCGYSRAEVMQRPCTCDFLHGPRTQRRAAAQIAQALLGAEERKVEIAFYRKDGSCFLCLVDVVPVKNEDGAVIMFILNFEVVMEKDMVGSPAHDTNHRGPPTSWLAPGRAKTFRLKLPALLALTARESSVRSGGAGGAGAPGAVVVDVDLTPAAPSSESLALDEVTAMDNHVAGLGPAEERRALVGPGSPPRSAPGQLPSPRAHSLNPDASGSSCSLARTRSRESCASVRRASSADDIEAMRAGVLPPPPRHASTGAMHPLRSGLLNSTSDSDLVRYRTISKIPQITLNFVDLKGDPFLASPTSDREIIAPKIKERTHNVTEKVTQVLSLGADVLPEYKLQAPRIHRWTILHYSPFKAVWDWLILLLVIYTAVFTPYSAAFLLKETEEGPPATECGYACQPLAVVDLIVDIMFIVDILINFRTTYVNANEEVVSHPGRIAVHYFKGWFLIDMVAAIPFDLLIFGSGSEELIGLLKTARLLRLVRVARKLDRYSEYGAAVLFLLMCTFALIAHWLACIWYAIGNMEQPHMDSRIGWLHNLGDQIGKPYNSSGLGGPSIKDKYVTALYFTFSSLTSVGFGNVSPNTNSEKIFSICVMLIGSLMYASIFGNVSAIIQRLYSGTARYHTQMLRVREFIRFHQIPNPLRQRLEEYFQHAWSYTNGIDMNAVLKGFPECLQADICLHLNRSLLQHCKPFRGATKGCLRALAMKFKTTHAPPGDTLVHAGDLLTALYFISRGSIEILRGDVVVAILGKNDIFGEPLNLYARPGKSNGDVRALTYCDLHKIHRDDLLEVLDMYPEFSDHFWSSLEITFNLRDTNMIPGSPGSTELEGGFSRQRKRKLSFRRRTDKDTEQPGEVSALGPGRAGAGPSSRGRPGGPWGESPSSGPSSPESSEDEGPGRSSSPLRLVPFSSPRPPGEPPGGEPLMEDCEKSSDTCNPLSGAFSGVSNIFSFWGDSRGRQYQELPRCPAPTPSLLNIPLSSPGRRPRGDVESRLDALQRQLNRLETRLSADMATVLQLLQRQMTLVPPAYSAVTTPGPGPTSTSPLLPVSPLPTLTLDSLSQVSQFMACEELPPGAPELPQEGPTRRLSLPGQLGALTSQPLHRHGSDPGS

Turning to `COc1c(C(=O)NCCN2CCCC2)n(C)c2c1c(=O)n(CC(=O)c1ccccc1)c1ccccc21`, the microsomal CLint in data set [1] was 14 µL/min/mg; in data set [3], 95 µL/min/mg. Further, the IC50 – broadly, the midpoint of a concentration-inhibition curve – in data set [2] is 2.9 nM.
In the case of `COc1c(C(=O)NCCN2CCOCC2)n(C)c2c1c(=O)n(CC(=O)c1ccccc1)c1ccccc21`, the microsomal CLint in data set [1] was 73 µL/min/mg; in data set [3] it was 237 µL/min/mg. Moreover, the IC50 in data set [2] was 22 nM.
Turning to `COc1c(C(=O)NC2CCNCC2)n(C)c2c1c(=O)n(CC(=O)c1ccccc1)c1ccccc21`, the microsomal CLint in data set [1] came out at 2 µL/min/mg; in data set [3], 10 µL/min/mg. The IC50 in data set [2] worked out at 21 nM.
In the same order, the values of `COc1c(C(=O)NCCN2CCCCC2)n(C)c2c1c(=O)n(CC(=O)c1ccccc1)c1ccccc21` are 30 µL/min/mg, 192 µL/min/mg and 9.6 nM.
For the compound `CCOc1c(C(=O)NCCN2CCCC2)n(C)c2c1c(=O)n(CC(=O)c1ccccc1)c1ccccc21`, the microsomal CLint in data set [1] came to 26 µL/min/mg; in data set [3] it was 155 µL/min/mg. Moreover, the IC50 in data set [2] turned out to be 7 nM.
As to `COc1c(C(=O)NC2CCN(CCO)CC2)n(C)c2c1c(=O)n(CC(=O)c1ccccc1)c1ccccc21`, the “inhibition (INH)” value in data set [4] is listed as “Active”. Moreover, the microsomal CLint was 6 µL/min/mg in data set [1] and 9 µL/min/mg in data set [3]. Besides, in data set [2], the IC50 is 6.6 nM.
On to `COc1c(C(=O)NC2CCN(C(=O)CO)CC2)n(C)c2c1c(=O)n(CC(=O)c1ccccc1)c1ccccc21`, for which the level, % of control at 25 mg/kg in data set [5] turned out to be 5%. Further, the “inhibition (INH)” value in data set [4] is reported as “Not Active”. Further, the IC50 worked out at 41 nM in data set [6] and 4.6 nM in data set [2]. For the same compound, the figures for the Activity result in data set [7] and in data set [8] were “Non-toxic” and 3%, respectively. The figures for the microsomal CLint in data set [1] and in data set [3] were under 1 µL/min/mg and 11 µL/min/mg, respectively.
With `CCC(=O)Cn1c(=O)c2c(OC)c(C(=O)NC3CCN(CCO)CC3)n(C)c2c2ccccc21`, the microsomal CLint in data set [1] was 3 µL/min/mg; in data set [3] it was under 1 µL/min/mg. The IC50 in data set [2] is over 100 nM.
For the compound `COc1c(C(=O)NC2CCN(CCO)CC2)n(C)c2c1c(=O)n(CCc1ccccc1)c1ccccc21`, the microsomal CLint in data set [1] amounted to 72 µL/min/mg; in data set [3], 48 µL/min/mg. The IC50 in data set [2] amounted to 150 nM.
Consider `COc1c(C(=O)NCCN2CCCC2)sc2c1c(=O)n(CC(=O)c1ccccc1)c1ccccc21`, for which the IC50 in data set [2] is 5.1 nM.
On the same count and under the same terms, next, `COc1c(C(=O)NCCN2CCCC2)oc2c1c(=O)n(CC(=O)c1ccccc1)c1ccccc21`: over 1000 nM.

Source of the values: ChEMBL document CHEMBL2086236, “Discovery of pyrrolo[3,2-c]quinoline-4-one derivatives as novel hedgehog signaling inhibitors” (Bioorg Med Chem, 2012).
